Measured values reported in ChEMBL document CHEMBL4689842, “EUbOPEN Chemogenomics Library wave 1” (2021).
“And” between values parts separate entries of the source, which are not always exact repeats. Identical values can stand only once.

Tested on: U2OS
Experiment: Multiplex assay against U2OS
Type: toxicity, cell-based
Conditions: human
Method in brief: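 Live cells were stained at seeding with Hoechst33342, BioTracker Green Microtubule Cytoskeleton Dye, MitoTracker Red and Annexin V Alexa Fluor 680, then imaged on a CQ1 microscope at 37°C and 5% CO2 after compound addition. CellPathfinder machine-learning gating split cells into Hoechst high-intensity objects or normal cells. Normal cells were split into healthy, pyknosed or fragmented nuclei, and pyknosed cells into mitotic or apoptotic. Tubulin, mitochondrial-mass and membrane-permeability phenotypes are per cents of healthy-nucleus cells.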

[1] = 12 h, 1 µM, compound concentration 1 uM, replicate 1
[2] = 12 h, 1 µM, compound concentration 1 uM, replicate 2
[3] = 24 h, 1 µM, compound concentration 1 uM, replicate 1
[4] = 24 h, 1 µM, compound concentration 1 uM, replicate 2
[5] = 12 h, 10 µM, compound concentration 10 uM, replicate 1
[6] = 12 h, 10 µM, compound concentration 10 uM, replicate 2
[7] = 24 h, 10 µM, compound concentration 10 uM, replicate 1
[8] = 24 h, 10 µM, compound concentration 10 uM, replicate 2
[9] = 48 h, 10 µM, compound concentration 10 uM, replicate 1
[10] = 48 h, 10 µM, compound concentration 10 uM, replicate 2
[11] = 48 h, 1 µM, compound concentration 1 uM, replicate 1
[12] = 48 h, 1 µM, compound concentration 1 uM, replicate 2

CN([C@@H](Cc1ccc(OS(=O)(=O)c2cccc3cnccc23)cc1)C(=O)N1CCN(c2ccccc2)CC1)S(=O)(=O)c1cccc2cnccc12
Population Apoptotic (%) [1]: 52% and 61%
Population Fragmented Nuclei (%) [1]: 3% and 2%
Population Healthy Nuclei (%) [1]: 83% and 89%
Population Hoechst High Intensity Objects (%) [1]: 1%
Population Membrane Permeable-Phenotype (%) [1]: 38% and 75%
Population Mitochondria Different-Phenotype (%) [1]: 32% and 23%
Population Mitotic Cells (%) [1]: 47% and 38%
Population Normal (%) [1]: 98%
Population Pyknosed Nuclei (%) [1]: 12% and 7%
Population Tubulin-Different-Phenotype (%) [1]: 99%
Total Cell Count [1]: 150 and 181
Population Apoptotic (%) [2]: 25% and 40%
Population Fragmented Nuclei (%) [2]: 16% and 6%
Population Healthy Nuclei (%) [2]: 74% and 79%
Population Hoechst High Intensity Objects (%) [2]: 13% and 15%
Population Membrane Permeable-Phenotype (%) [2]: 33% and 69%
Population Mitochondria Different-Phenotype (%) [2]: 46% and 45%
Population Mitotic Cells (%) [2]: 75% and 60%
Population Normal (%) [2]: 86% and 84%
Population Pyknosed Nuclei (%) [2]: 9% and 13%
Population Tubulin-Different-Phenotype (%) [2]: 100%
Total Cell Count [2]: 104 and 101
Population Apoptotic (%) [3]: 69% and 58%
Population Fragmented Nuclei (%) [3]: 4% and 5%
Population Healthy Nuclei (%) [3]: 75% and 73%
Population Hoechst High Intensity Objects (%) [3]: 2% and 1%
Population Membrane Permeable-Phenotype (%) [3]: 25% and 68%
Population Mitochondria Different-Phenotype (%) [3]: 55%
Population Mitotic Cells (%) [3]: 30% and 41%
Population Normal (%) [3]: 97% and 98%
Population Pyknosed Nuclei (%) [3]: 20% and 21%
Population Tubulin-Different-Phenotype (%) [3]: 98% and 99%
Total Cell Count [3]: 154 and 198
Population Apoptotic (%) [4]: 57% and 53%
Population Fragmented Nuclei (%) [4]: 15% and 12%
Population Healthy Nuclei (%) [4]: 68%
Population Hoechst High Intensity Objects (%) [4]: 12% and 9%
Population Membrane Permeable-Phenotype (%) [4]: 32% and 54%
Population Mitochondria Different-Phenotype (%) [4]: 62% and 70%
Population Mitotic Cells (%) [4]: 42% and 46%
Population Normal (%) [4]: 87% and 90%
Population Pyknosed Nuclei (%) [4]: 15%
Population Tubulin-Different-Phenotype (%) [4]: 100%
Total Cell Count [4]: 99 and 102

CN1CCN(C(=O)C(C)(C)c2ccc(C(=O)Nc3cn4cc(-c5ccncc5)ccc4n3)cc2)CC1 [T3-CLK]
Population Apoptotic (%) [5]: 37% and 22%
Population Healthy Nuclei (%) [5]: 90% and 71% and 89%
Population Hoechst High Intensity Objects (%) [5]: 5%
Population Mitotic Cells (%) [5]: 62% and 77%
Population Normal (%) [5]: 94%
Population Pyknosed Nuclei (%) [5]: 10% and 7%
Total Cell Count [5]: 128 and 143 and 333
Population Healthy Nuclei (%) [6]: 88% and 70% and 87%
Population Hoechst High Intensity Objects (%) [6]: 6% and 7% and 9%
Population Membrane Permeable-Phenotype (%) [6]: 62% and 21% and 25%
Population Mitotic Cells (%) [6]: 50% and 100% and 66%
Population Normal (%) [6]: 93% and 92% and 90%
Population Pyknosed Nuclei (%) [6]: 5% and 11% and 3%
Population Apoptotic (%) [7]: 36% and 62% and 33%
Population Fragmented Nuclei (%) [7]: 11% and 21% and 8%
Population Healthy Nuclei (%) [7]: 81% and 64% and 77%
Population Hoechst High Intensity Objects (%) [7]: 5% and 10% and 6%
Population Membrane Permeable-Phenotype (%) [7]: 52% and 26% and 34%
Population Mitotic Cells (%) [7]: 63% and 37% and 66%
Population Normal (%) [7]: 94% and 90% and 93%
Population Pyknosed Nuclei (%) [7]: 6% and 13% and 14%
Total Cell Count [7]: 137 and 141 and 262
Population Apoptotic (%) [8]: 50% and 22%
Population Fragmented Nuclei (%) [8]: 29% and 22% and 15%
Population Healthy Nuclei (%) [8]: 58% and 66% and 70%
Population Hoechst High Intensity Objects (%) [8]: 12% and 9%
Population Membrane Permeable-Phenotype (%) [8]: 17% and 19%
Population Mitotic Cells (%) [8]: 50% and 77%
Population Normal (%) [8]: 87%
Population Pyknosed Nuclei (%) [8]: 11%
Population Apoptotic (%) [9]: 73%
Population Fragmented Nuclei (%) [9]: 34%
Population Healthy Nuclei (%) [9]: 15%
Population Hoechst High Intensity Objects (%) [9]: 16%
Population Membrane Permeable-Phenotype (%) [9]: 56%
Population Mitochondria Different-Phenotype (%) [9]: 87%
Population Mitotic Cells (%) [9]: 26%
Population Normal (%) [9]: 83%
Population Pyknosed Nuclei (%) [9]: 50%
Population Tubulin-Different-Phenotype (%) [9]: 100%
Total Cell Count [9]: 145
Population Apoptotic (%) [10]: 61%
Population Fragmented Nuclei (%) [10]: 28%
Population Healthy Nuclei (%) [10]: 36%
Population Hoechst High Intensity Objects (%) [10]: 23%
Population Membrane Permeable-Phenotype (%) [10]: 63%
Population Mitochondria Different-Phenotype (%) [10]: 81%
Population Mitotic Cells (%) [10]: 38%
Population Normal (%) [10]: 76%
Population Pyknosed Nuclei (%) [10]: 35%
Population Tubulin-Different-Phenotype (%) [10]: 90%
Total Cell Count [10]: 57

Cl.O=c1c2cccn2c2ccccc2n1CCCN1CCC(c2ccc(Cl)cc2)CC1
Population Apoptotic (%) [1]: 53%
Population Fragmented Nuclei (%) [1]: 8%
Population Healthy Nuclei (%) [1]: 77%
Population Hoechst High Intensity Objects (%) [1]: 7%
Population Membrane Permeable-Phenotype (%) [1]: 2%
Population Mitochondria Different-Phenotype (%) [1]: 55%
Population Mitotic Cells (%) [1]: 46%
Population Normal (%) [1]: 92%
Population Pyknosed Nuclei (%) [1]: 14%
Population Tubulin-Different-Phenotype (%) [1]: 39%
Total Cell Count [1]: 233
Population Apoptotic (%) [2]: 60%
Population Fragmented Nuclei (%) [2]: 16%
Population Healthy Nuclei (%) [2]: 73%
Population Hoechst High Intensity Objects (%) [2]: 8%
Population Membrane Permeable-Phenotype (%) [2]: 0%
Population Mitochondria Different-Phenotype (%) [2]: 56%
Population Mitotic Cells (%) [2]: 40%
Population Normal (%) [2]: 91%
Population Pyknosed Nuclei (%) [2]: 9%
Population Tubulin-Different-Phenotype (%) [2]: 30%
Total Cell Count [2]: 119
Population Apoptotic (%) [5]: 81%
Population Healthy Nuclei (%) [5]: 58%
Population Hoechst High Intensity Objects (%) [5]: 8%
Population Membrane Permeable-Phenotype (%) [5]: 61%
Population Mitotic Cells (%) [5]: 18%
Population Normal (%) [5]: 91%
Population Pyknosed Nuclei (%) [5]: 20%
Population Tubulin-Different-Phenotype (%) [5]: 99%
Total Cell Count [5]: 201
Population Apoptotic (%) [6]: 78%
Population Fragmented Nuclei (%) [6]: 21%
Population Healthy Nuclei (%) [6]: 57%
Population Hoechst High Intensity Objects (%) [6]: 11%
Population Membrane Permeable-Phenotype (%) [6]: 74%
Population Mitochondria Different-Phenotype (%) [6]: 98%
Population Mitotic Cells (%) [6]: 21%
Population Normal (%) [6]: 89%
Population Pyknosed Nuclei (%) [6]: 21%
Population Tubulin-Different-Phenotype (%) [6]: 98%
Total Cell Count [6]: 58
Population Apoptotic (%) [3]: 55%
Population Fragmented Nuclei (%) [3]: 9%
Population Healthy Nuclei (%) [3]: 73%
Population Hoechst High Intensity Objects (%) [3]: 4%
Population Membrane Permeable-Phenotype (%) [3]: 0%
Population Mitochondria Different-Phenotype (%) [3]: 45%
Population Mitotic Cells (%) [3]: 44%
Population Normal (%) [3]: 95%
Population Pyknosed Nuclei (%) [3]: 16%
Population Tubulin-Different-Phenotype (%) [3]: 26%
Total Cell Count [3]: 300
Population Apoptotic (%) [4]: 25%
Population Fragmented Nuclei (%) [4]: 16%
Population Healthy Nuclei (%) [4]: 70%
Population Hoechst High Intensity Objects (%) [4]: 7%
Population Membrane Permeable-Phenotype (%) [4]: 2%
Population Mitochondria Different-Phenotype (%) [4]: 38%
Population Mitotic Cells (%) [4]: 75%
Population Normal (%) [4]: 92%
Population Pyknosed Nuclei (%) [4]: 13%
Population Tubulin-Different-Phenotype (%) [4]: 19%
Total Cell Count [4]: 147
Population Apoptotic (%) [7]: 88%
Population Fragmented Nuclei (%) [7]: 21%
Population Healthy Nuclei (%) [7]: 45%
Population Hoechst High Intensity Objects (%) [7]: 6%
Population Membrane Permeable-Phenotype (%) [7]: 76%
Population Mitochondria Different-Phenotype (%) [7]: 96%
Population Mitotic Cells (%) [7]: 11%
Population Normal (%) [7]: 93%
Population Pyknosed Nuclei (%) [7]: 33%
Population Tubulin-Different-Phenotype (%) [7]: 100%
Total Cell Count [7]: 229
Population Apoptotic (%) [8]: 87%
Population Fragmented Nuclei (%) [8]: 14%
Population Healthy Nuclei (%) [8]: 64%
Population Hoechst High Intensity Objects (%) [8]: 7%
Population Membrane Permeable-Phenotype (%) [8]: 72%
Population Mitochondria Different-Phenotype (%) [8]: 98%
Population Mitotic Cells (%) [8]: 12%
Population Normal (%) [8]: 92%
Population Pyknosed Nuclei (%) [8]: 20%
Population Tubulin-Different-Phenotype (%) [8]: 98%
Total Cell Count [8]: 65
Population Apoptotic (%) [11]: 51%
Population Fragmented Nuclei (%) [11]: 6%
Population Healthy Nuclei (%) [11]: 82%
Population Hoechst High Intensity Objects (%) [11]: 4%
Population Membrane Permeable-Phenotype (%) [11]: 2%
Population Mitochondria Different-Phenotype (%) [11]: 17%
Population Mitotic Cells (%) [11]: 48%
Population Normal (%) [11]: 95%
Population Pyknosed Nuclei (%) [11]: 10%
Population Tubulin-Different-Phenotype (%) [11]: 11%
Total Cell Count [11]: 287
Population Apoptotic (%) [12]: 62%
Population Fragmented Nuclei (%) [12]: 18%
Population Healthy Nuclei (%) [12]: 70%
Population Hoechst High Intensity Objects (%) [12]: 5%
Population Membrane Permeable-Phenotype (%) [12]: 4%
Population Mitochondria Different-Phenotype (%) [12]: 24%
Population Mitotic Cells (%) [12]: 37%
Population Normal (%) [12]: 94%
Population Pyknosed Nuclei (%) [12]: 11%
Population Tubulin-Different-Phenotype (%) [12]: 18%
Total Cell Count [12]: 131
Population Apoptotic (%) [9]: 87%
Population Fragmented Nuclei (%) [9]: 18%
Population Healthy Nuclei (%) [9]: 28%
Population Hoechst High Intensity Objects (%) [9]: 12%
Population Membrane Permeable-Phenotype (%) [9]: 84%
Population Mitochondria Different-Phenotype (%) [9]: 100%
Population Mitotic Cells (%) [9]: 12%
Population Normal (%) [9]: 87%
Population Pyknosed Nuclei (%) [9]: 53%
Population Tubulin-Different-Phenotype (%) [9]: 100%
Total Cell Count [9]: 318
Population Apoptotic (%) [10]: 88%
Population Fragmented Nuclei (%) [10]: 16%
Population Healthy Nuclei (%) [10]: 46%
Population Hoechst High Intensity Objects (%) [10]: 10%
Population Membrane Permeable-Phenotype (%) [10]: 67%
Population Mitochondria Different-Phenotype (%) [10]: 97%
Population Mitotic Cells (%) [10]: 11%
Population Normal (%) [10]: 89%
Population Pyknosed Nuclei (%) [10]: 36%
Population Tubulin-Different-Phenotype (%) [10]: 97%
Total Cell Count [10]: 74
